Source: ChEMBL document CHEMBL5390262, “Further Studies on the Highly Active Des-C-Ring and Aromatic-D-Ring Analogues of 1α,25-Dihydroxyvitamin D3 (Calcitriol): Refinement of the Side Chain” (J Med Chem, 2023)
The source made the active and inactive calls. The rule behind the calls is not given here.

Assays:
[1] = test system: HaCaT; assay: Induction of human HaCaT cells differentiation assessed as increase in formation of compact epithelioid islands at 0.1 microM incubated for 48 hrs by phase-contrast microscopy; assay type: functional, cell-based
In short: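 HaCaT keratinocytes in charcoal-treated FCS medium treated 24 h after plating with compound at 10^-7 M in ethanol for 48 h. Ethanol-treated controls. Differentiation judged by phase-contrast microscopy, e.g. compact epithelioid island formation.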

[2] = test system: MDA-MB-231; assay: Antiproliferative activity against human MDA-MB-231 cells cultured as 3D spheroids assessed as decrease in cell growth by measuring the sphere diameter at 0.1 uM incubated for 6 days in presence of cisplatin by Phase-contrast microscopy; assay type: functional, cell-based; conditions: time 6.0 day
In short: (§1)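 3D culture: single-cell suspension of MDA-MB-231 (5x10^3 cells/100 μL) grown 4 days on a cell-repellent surface. Then treated 6 days with compound at 10^-7 M, given every other day, with or without cisplatin 25 μM. Ethanol control. Sphere growth quantified as relative units; mean ± SD.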

[3] = Toxicity in Swiss CD-1 mouse assessed as body weight change at 0.3 microg/kg,ip using sesame oil as vehicle for 21 days on every other day; conditions: in vivo, 0.0003 mg/kg, 504 h, dose 0.3 µg/kg, time 21 day
In short: (§2)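 Groups of 5 male Swiss CD-1 mice given 0.3 μg/kg i.p. every other day for 21 days in sesame oil vehicle; sesame oil alone as control. Body weight recorded at day 21. Serum calcium measured at end of test by colorimetric calcium assay kit. Mean ± SD, n=5.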

[4] = test system: MCF7; assay: Upregulation of Cadherin-1 protein expression in human MCF7 cells at 0.1 uM incubated for 48 hrs by Western blot analysis; assay type: functional, cell-based
In short: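 MCF-7 cells in charcoal-stripped FCS medium treated with compound at 10^-7 M (ethanol vehicle) for 48 h. E-cadherin protein detected by Western blot with GAPDH as loading control; bands quantified by densitometry.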

[5] = test system: Mus musculus; assay: Effect on hypercalcemic activity in Swiss CD-1 mouse assessed as increase in serum calcium level at 0.3 microg/kg,ip using sesame oil as vehicle for 21 days on every other day by QuantiChom calcium assay; assay type: functional; conditions: dose 0.3 µg/kg, time 21.0 day; in short: as §2
[6] = test system: MDA-MB-231; assay: Antiproliferative activity against human MDA-MB-231 cells cultured as 3D spheroids assessed as decrease in cell growth by measuring the sphere diameter at 0.1 uM incubated for 6 days by Phase-contrast microscopy; assay type: functional, cell-based; conditions: time 6.0 day; in short: as §1
[7] = test system: MDA-MB-231; assay: Antiproliferative activity against human MDA-MB-231 cells assessed as decrease in cell proliferation at 0.1 uM incubated for 48 hrs in presence of cisplatin by MTT assay; assay type: functional, cell-based
In short: (§3)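 MDA-MB-231 cells seeded at 2 x 10^5 cells/well in medium with charcoal-treated FCS, then treated 24 h later with compound at 10^-7 M (ethanol vehicle) for 48 h, alone or together with cisplatin 25 μM. Read by MTT, DMSO solubilization, absorbance at 570 nm. Expressed as percent inhibition of proliferation relative to ethanol control normalized to 100%.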

[8] = test system: MDA-MB-231; assay: Antiproliferative activity against human MDA-MB-231 cells assessed as decrease in cell proliferation at 0.1 uM incubated for 48 hrs by MTT assay; assay type: functional, cell-based; in short: as §3
[9] = molecular target: T1, Vitamin D3 receptor (Homo sapiens, UniProt P11473); assay: Binding affinity to full length human VDR by Competitive binding assay
T1 sequence (P11473 whole entry): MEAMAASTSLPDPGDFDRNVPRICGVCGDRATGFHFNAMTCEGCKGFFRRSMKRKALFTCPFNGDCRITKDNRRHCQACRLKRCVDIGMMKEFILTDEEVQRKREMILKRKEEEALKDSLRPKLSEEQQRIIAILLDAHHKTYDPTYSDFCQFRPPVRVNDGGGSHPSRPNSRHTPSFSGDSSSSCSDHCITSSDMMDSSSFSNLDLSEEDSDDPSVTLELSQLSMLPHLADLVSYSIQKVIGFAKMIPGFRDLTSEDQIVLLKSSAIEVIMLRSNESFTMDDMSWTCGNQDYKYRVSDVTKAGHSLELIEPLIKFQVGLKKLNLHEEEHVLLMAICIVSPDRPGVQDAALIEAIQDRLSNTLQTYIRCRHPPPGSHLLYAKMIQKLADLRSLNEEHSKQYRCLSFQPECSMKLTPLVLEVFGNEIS

SMILES	IC50 [9]	Activity [1]	Activity [2]	Activity [3]	Activity [4]	Activity [5]	Activity [6]	Activity [7]	Activity [8]
C=C1/C(=C\C=C2/CCC[C@]3(C)[C@@H]([C@H](C)CCCC(C)(C)O)CC[C@@H]23)C[C@@H](O)C[C@@H]1O [CALCITRIOL]		Active	Active	Toxic	Active	Active	inactive	Active	Active
C=C1/C(=C\C=C(/CC)c2cccc(CCC#CCC(C)(C)O)c2)C[C@@H](O)C[C@@H]1O	7.47 nM	Active	Active	Non-Toxic	Active	inactive	inactive	Active	Active
C=C1/C(=C\C=C(/C)c2cccc(CCC#CCC(O)(C(F)(F)F)C(F)(F)F)c2)C[C@@H](O)C[C@@H]1O	45.7 nM	Active	Active	Non-Toxic	Active	inactive	inactive	Active	Active

The next lines start with results.

IC50 [9]	SMILES	Activity [1]	Activity [2]	Activity [3]	Activity [4]	Activity [5]	Activity [6]	Activity [7]	Activity [8]
2.91 nM	C=C1/C(=C\C=C(/CC)c2cccc(CCCCCC(O)(C(F)(F)F)C(F)(F)F)c2)C[C@@H](O)C[C@@H]1O	Active	Active	Non-Toxic	Active	inactive	inactive	Active	Active
4.64 nM	C=C1/C(=C\C=C(/CC)c2cccc(CCC#CCC(O)(C(F)(F)F)C(F)(F)F)c2)C[C@@H](O)C[C@@H]1O	Active	Active	Non-Toxic	Active	inactive	inactive	Active	Active
